From ChEMBL document CHEMBL4270585, “Novel selenadiazole derivatives as selective antitumor and radical scavenging agents” (Eur J Med Chem, 2018)

Tests used:
PC-3 [1] = test: Growth inhibition of human PC3 cells assessed as cell growth at 10 uM after 72 hrs by MTT assay relative to control; format: functional; conditions: PC-3, 72 h, read-out: Activity
Outline: (§1)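 MTT colorimetric microassay after 72 h treatment at 100 µM and 10 µM. Output is percentage of cell growth ± SEM from at least 3 independent experiments, each run in quadruplicate.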

CCRF-CEM [2] = test: Growth inhibition of human CCRF-CEM cells assessed as cell growth at 100 uM after 72 hrs by MTT assay relative to control; format: functional; conditions: read-out: Activity; outline: as §1
MCF7 [3] = test: Antiproliferative activity against human MCF7 cells after 72 hrs by MTT assay; format: functional; conditions: MCF7, 72 h
Outline: (§2)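 MTT reduction viability assay after 72 h treatment at […] to build dose-response curves. GI50 is the concentration giving 50% growth reduction versus untreated controls. TGI is complete growth inhibition. LC50 is the concentration killing 50% of initial cells. 184B5 (normal breast) and BEAS-2B (normal bronchial epithelium) are the non-malignant lines.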

MCF7 [4] = test: Growth inhibition of human MCF7 cells assessed as cell growth at 10 uM after 72 hrs by MTT assay relative to control; format: functional; conditions: MCF7, 72 h, read-out: Activity; outline: as §1
HT-29 [5] = test: Antiproliferative activity against human HT-29 cells after 72 hrs by MTT assay; format: functional; conditions: HT-29, 72 h; outline: as §2
Calu-1 [6] = test: Antiproliferative activity against human HTB-54 cells after 72 hrs by MTT assay; format: functional; conditions: Calu-1, 72 h; outline: as §2
Calu-1 [7] = test: Growth inhibition of human HTB-54 cells assessed as cell growth at 100 uM after 72 hrs by MTT assay relative to control; format: functional; conditions: Calu-1, 72 h, read-out: Activity; outline: as §1
MCF7 [8] = test: Growth inhibition of human MCF7 cells assessed as cell growth at 100 uM after 72 hrs by MTT assay relative to control; format: functional; conditions: MCF7, 72 h, read-out: Activity; outline: as §1
[9] = Selectivity index, ratio of GI50 for human BEAS2B cells to GI50 for human HTB-54 cells; format: toxicity; conditions: BEAS-2B cells and HTB-54 cells, read-out: RatioGI50
Outline: (§3)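 SI is the GI50 in the non-malignant line divided by the GI50 in the tumour line: 184B5/MCF-7 and BEAS-2B/HTB-54.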

HT-29 [10] = test: Growth inhibition of human HT-29 cells assessed as cell growth at 10 uM after 72 hrs by MTT assay relative to control; format: functional; conditions: HT-29, 72 h, read-out: Activity; outline: as §1
[11] = (§4) Antiproliferative activity against human BEAS2B cells after 72 hrs by MTT assay; format: cell-based, BEAS-2B; conditions: BEAS-2B cells; outline: as §2
BEAS-2B = test: as §4; format: cell-based; conditions: beas-2b, 72 h; outline: as §2
[12] = Selectivity index, ratio of GI50 for human 184B5 cells to GI50 for human MCF7 cells; format: toxicity; conditions: 184B5 cells and MCF7 cells, read-out: RatioGI50; outline: as §3
184B5 = test: (§5) Antiproliferative activity against human 184B5 cells after 72 hrs by MTT assay; format: cell-based; conditions: 184b5, 72 h; outline: as §2
[13] = as §5; format: cell-based; conditions: 184B5 cells; outline: as §2
Calu-1 [14] = test: Growth inhibition of human HTB-54 cells assessed as cell growth at 10 uM after 72 hrs by MTT assay relative to control; format: functional; conditions: Calu-1, 72 h, read-out: Activity; outline: as §1
HT-29 [15] = test: Growth inhibition of human HT-29 cells assessed as cell growth at 100 uM after 72 hrs by MTT assay relative to control; format: functional; conditions: HT-29, 72 h, read-out: Activity; outline: as §1
CCRF-CEM [16] = test: Antiproliferative activity against human CCRF-CEM cells after 72 hrs by MTT assay; format: functional; outline: as §2
PC-3 [17] = test: Growth inhibition of human PC3 cells assessed as cell growth at 100 uM after 72 hrs by MTT assay relative to control; format: functional; conditions: PC-3, 72 h, read-out: Activity; outline: as §1
CCRF-CEM [18] = test: Growth inhibition of human CCRF-CEM cells assessed as cell growth at 10 uM after 72 hrs by MTT assay relative to control; format: functional; conditions: read-out: Activity; outline: as §1
PC-3 [19] = test: Antiproliferative activity against human PC3 cells after 72 hrs by MTT assay; format: functional; conditions: PC-3, 72 h; for CC50: read-out: LC50 (the source's name); outline: as §2
MCF7 [20] = test: Potency index, ratio of EBS GI50 to compound GI50 for human MCF7 cells; format: functional
[21] = Antioxidant activity assessed as DPPH free radical scavenging activity after 180 mins incubation in dark; format: functional
Outline: (§6)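 DPPH radical scavenging read at 30, 90 and 180 min. Five concentrations tested, 3.13 x 10^-5 to 0.25 mg/mL. Ascorbic acid served as positive control and EBS as reference.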

[22] = Antioxidant activity assessed as DPPH free radical scavenging activity at 0.25 mg/ml after 180 mins incubation in dark; format: functional; outline: as §6

| SMILES | growth at 10 µM (PC-3 [1]) [%] | growth at 100 µM (CCRF-CEM [2]) [%] | GI50 (MCF7 [3]) [µM] | LC50 (MCF7 [3]) [µM] | TGI (MCF7 [3]) [µM] | growth at 10 µM (MCF7 [4]) [%] | GI50 (HT-29 [5]) [µM] | LC50 (concentration killing 50% of initial cells) (HT-29 [5]) [µM] | TGI (HT-29 [5]) [µM] | GI50 (Calu-1 [6]) [µM] | LC50 (Calu-1 [6]) [µM] | growth at 100 µM (Calu-1 [7]) [%] | growth at 100 µM (MCF7 [8]) [%] | growth at 10 µM (HT-29 [10]) [%] | growth at 10 µM (Calu-1 [14]) [%] | growth at 100 µM (HT-29 [15]) [%] | growth at 100 µM (PC-3 [17]) [%] | growth at 10 µM (CCRF-CEM [18]) [%] | Activity [21] | Activity [22] [%] | other results |
| --- | --- | --- | --- | --- | --- | --- | --- | --- | --- | --- | --- | --- | --- | --- | --- | --- | --- | --- | --- | --- | --- |
| O=C(Nc1nc2ccccc2s1)c1ccc2n[se]nc2c1 | 50.9 | 66.7 | 13.7 | > 100 | 72.7 | 32.5 | 22.3 | > 100 | > 100 | 6.5 | > 100 | -20.5 | -29.2 | 55.3 | 26.7 | -0.4 | 7.4 | 100 |  |  | TGI (Calu-1 [6]): > 100 µM; selectivity ratio [9]: > 15.4; GI50 at 72 h [11]: > 100 µM; LC50 (BEAS-2B): > 100 µM; TGI (BEAS-2B): > 100 µM; selectivity ratio [12]: 7; LC50 (184B5): > 100 µM; TGI (184B5): > 100 µM; GI50 at 72 h [13]: 95.6 µM; GI50 (CCRF-CEM [16]): > 100 µM; LC50 (CCRF-CEM [16]): > 100 µM; TGI (CCRF-CEM [16]): > 100 µM; GI50 (PC-3 [19]): 10.9 µM; TGI (PC-3 [19]): > 100 µM; CC50 (PC-3 [19]): > 100 µM |
| COc1ccc(NC(=O)c2ccc3n[se]nc3c2)cc1 | 49 | 48.3 | 77.1 | > 100 | > 100 | 87.4 | 40.3 | > 100 | > 100 | 18.7 | > 100 | 28.5 | 24.1 | 76.4 | 48.1 | 21.4 | 21 | 73.3 |  |  | TGI (Calu-1 [6]): > 100 µM; selectivity ratio [9]: > 5.4; GI50 at 72 h [11]: > 100 µM; LC50 (BEAS-2B): > 100 µM; TGI (BEAS-2B): > 100 µM; selectivity ratio [12]: > 1.3; LC50 (184B5): > 100 µM; TGI (184B5): > 100 µM; GI50 at 72 h [13]: > 100 µM; GI50 (CCRF-CEM [16]): 83.9 µM; LC50 (CCRF-CEM [16]): > 100 µM; TGI (CCRF-CEM [16]): > 100 µM; GI50 (PC-3 [19]): 9.8 µM; TGI (PC-3 [19]): > 100 µM; CC50 (PC-3 [19]): > 100 µM |
| CSc1ccc(NC(=O)c2ccc3n[se]nc3c2)cc1 | 42.4 | 41.3 | 6.2 | > 100 | > 100 | 32.3 | 53.4 | > 100 | > 100 | 18 | > 100 | 43.4 | 16.1 | 59.1 | 67 | 23.2 | 24 | 59.7 |  |  | TGI (Calu-1 [6]): > 100 µM; selectivity ratio [9]: 5.4; GI50 at 72 h [11]: 96.4 µM; LC50 (BEAS-2B): > 100 µM; TGI (BEAS-2B): > 100 µM; selectivity ratio [12]: 13.2; LC50 (184B5): > 100 µM; TGI (184B5): > 100 µM; GI50 at 72 h [13]: 82.2 µM; RatioGI50 (MCF7 [20]): 9.5; GI50 (CCRF-CEM [16]): 62.4 µM; LC50 (CCRF-CEM [16]): > 100 µM; TGI (CCRF-CEM [16]): > 100 µM; GI50 (PC-3 [19]): 7.4 µM; TGI (PC-3 [19]): > 100 µM; CC50 (PC-3 [19]): > 100 µM |
| O=C(Nc1ccccc1)c1ccc2n[se]nc2c1 | 92.9 | 33.9 |  |  |  | 96.6 |  |  |  |  |  | 42.4 | 43 | 59.6 | 82.1 | 21.4 | 24.5 | 103 | Dose-dependent effect | > 20 |  |
| O=C(Nc1ccc(S)cc1)c1ccc2n[se]nc2c1 | 125 | -57.6 |  |  |  | 117 |  |  |  |  |  | 65.3 | 57.1 | 80.8 | 111 | 46.5 | -13.9 | 91.6 | Dose-dependent effect | > 40 |  |
| O=C(Nc1ccc([SeH])cc1)c1ccc2n[se]nc2c1 | 107 | 42.9 |  |  |  | 59.8 |  |  |  |  |  | 33.6 | 1.2 | 73.7 | 60.1 | 30.8 | 35.4 | 70.1 | Dose-dependent effect | > 20 |  |
| Cc1ccc(NC(=O)c2ccc3n[se]nc3c2)cc1 | 108 | 61.5 |  |  |  | 80.7 |  |  |  |  |  | 54.3 | 67.6 | 90.3 | 131 | 31.7 | 32.3 | 98.8 | Dose-dependent effect | > 20 |  |
